# From PubChem BioAssay
# In the library only some 3.9% were active in any assay of this set; here they are far more common.
# FLuc inhib CS: Photinus pyralis luciferase inhibition counter-screen; P08659; ATPLite firefly luciferase biochemical luminescence, 10 min; inhibition, % at 10 µM; 1.5% of 200,000 active;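 active means inhibition above about 50% when tested at 10 µM, limit read from the data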
# Target sequence (P08659 whole entry, looked up): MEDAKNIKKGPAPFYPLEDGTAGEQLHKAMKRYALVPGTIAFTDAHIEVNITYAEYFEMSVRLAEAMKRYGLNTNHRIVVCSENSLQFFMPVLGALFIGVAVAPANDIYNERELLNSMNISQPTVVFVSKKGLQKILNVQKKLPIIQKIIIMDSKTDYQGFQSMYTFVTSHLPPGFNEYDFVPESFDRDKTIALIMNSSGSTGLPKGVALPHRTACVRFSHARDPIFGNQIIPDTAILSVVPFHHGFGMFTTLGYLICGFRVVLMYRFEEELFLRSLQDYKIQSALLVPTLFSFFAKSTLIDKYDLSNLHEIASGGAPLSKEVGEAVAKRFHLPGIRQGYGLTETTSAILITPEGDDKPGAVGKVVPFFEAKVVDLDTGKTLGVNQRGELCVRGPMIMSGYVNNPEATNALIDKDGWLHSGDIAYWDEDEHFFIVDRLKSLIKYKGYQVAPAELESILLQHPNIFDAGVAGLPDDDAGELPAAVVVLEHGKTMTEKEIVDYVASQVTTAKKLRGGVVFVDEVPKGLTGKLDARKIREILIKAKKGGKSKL
# STAT1 act: increases IFN-gamma driven STAT1 reporter signal. activation (% of control), % at 5.5 µM. 2.6% of 200,000 active. NIH 3T3 STAT1-luciferase reporter, luminescence; 100% = IFN-gamma alone, no compound. AID 932;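 active means activation above the screen-wide mean activation plus 3 SD, cut at about 130% in these data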;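 further: raw ratio to IFN-gamma control signal so 100% means no change and 0% no light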
# FLuc stim CS: affects firefly luciferase, flagging false hits in luciferase stimulation screens; activation factor at 10 µM; AID 1027; 200,000 tested, under 10 active; ATPlite luciferase biochemical, luminescence, 10 min; 0 = ATP-free wells, 1 = DMSO control; P08659;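 active means luciferase activation factor, scaled between plate controls, of at least 2 with compound at 10 µM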
#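 test system = cell-free luciferase reagent | medium = PBS as buffer for the ATP substrate | dosing = test compounds dosed from 2 mM stocks in 100% DMSO | incubation = 10 min at ambient temperature | detection = luminescence measurement of luciferase light output | benchmarks = low control with PBS replacing ATP, high control enzyme plus ATP without compound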
# APP 5'UTR act: activates APP 5'UTR luciferase reporter. SH-SY5Y APP 5'UTR luciferase reporter, luminescence; zero percent = DMSO vehicle wells. activation, % at 2 µM. 1% of 190,000 active. AID 1276;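 active means activation above a set limit, based on mean plus 3 SD of controls, cut at about 140% in these data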
# Rad51 HR inh: Rad51 (human) homologous recombination inhibition; AID 1385; inhibition, % at 10 µM; 0.085% of 200,000 active; hRad51 DNA strand exchange, fluorescence dequenching; Q06609;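 active means inhibition above 40% at the single screening dose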;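 further: 0% = DMSO control wells and 100% = blanks with heterologous ssDNA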
#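 Assay system: Human Rad51 nucleoprotein filaments preassembled on unlabelled ssDNA | Reagent: Donor/quencher-labelled 47-bp dsDNA substrate | Doses: One concentration, 10 µM final | Times: 37 °C 15-min filament assembly, 30-min compound preincubation, 15-min exchange | Technique: Fluorescein emission 520 nm, excitation 485 nm | Benchmarks: Plate control and blank wells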
# NF-kB expr up: NF-kB expression increase, human neuronal cells | 1.6% of 190,000 active | fold change at 12.5 µM | NF-kB reporter expression; stronger effect = higher value | AID 1239; in the data active means fold change above about 3.3
# * = called active by the depositor; nt = no result given.
SMILES,FLuc inhib CS,STAT1 act,FLuc stim CS,APP 5'UTR act,Rad51 HR inh,NF-kB expr up
Cc1ccc(/C=N/NC(=O)c2ccc(Br)o2)s1,33.0,107.7,0.7,41.8,3.3,2.05
O=C(N/N=C/c1ccc(O)cc1)c1[nH]c2ccc(Br)cc2c1-c1ccccc1,-5.2,107.5,1.1,-94.3,nt,2.87
COc1ccc(-c2nc3ccccn3c2C=O)cc1,61.4*,143.4*,0.4,105.5,9.0,2.4
CCSc1nnc2c(n1)[nH]c1c(C)cccc12,9.3,139.0*,0.9,31.2,-8.4,1.62
Cc1ccc(Nc2nc(CSc3nnnn3C)cs2)cc1,61.5*,114.0,0.4,71.4,-3.4,3.29
CC(C)c1ccc(OCC(=O)Nc2ccc(OC(F)(F)F)cc2)cc1,-0.7,100.0,1,4.2,0.1,1.16
O=C(Nn1c(SCc2cccc([N+](=O)[O-])c2)nc2ccccc2c1=O)c1ccccc1,1.8,149.5*,1,119.1,nt,0.96
O=C(COc1ccc2c(c1)CCC2)N1CCc2ccccc21,42.0,133.6*,0.6,92.7,-3.8,2.74
CCOC(=O)c1c(-c2ccccc2)oc2cc(CN(C)C)c(O)c(CN(C)C)c12,nt,109.2,nt,-53.2,nt,nt
COC(=O)c1ccc(N=NN2CCOCC2)cc1,19.8,127.9,0.8,81.0,-2.4,2.95
Cc1cc(C(=O)Nc2nc3ccc(S(C)(=O)=O)cc3s2)c(C)o1,42.4,113.1,0.6,1.9,-1.4,1.91
Nc1c(-c2ccccc2)cnn1-c1ccc(C(=O)O)cc1,40.6,133.1*,0.6,137.5*,6.7,5.67*
COc1ccc(NS(=O)(=O)c2ccc(NC(=O)C(CCSC)NC(N)=O)cc2)cc1 (stereo not drawn),nt,nt,nt,nt,41.7*,nt
CCCNC(=O)c1c(CSc2ccc(Cl)cc2)noc1C(=O)NCc1ccccc1,nt,nt,nt,nt,-3.7,nt
COc1cccc(C(=O)NCC(=O)OCC(=O)c2ccccc2)c1,1.8,150.4*,1,2.6,-10.9,1.11
N/C(=N\OC(=O)c1ccc2ccccc2c1)c1ccccn1,90.0*,33.8,0.1,158.2*,8.4,4.28*
Cc1ccc(C)c(/C=C/C(=O)c2ccccc(=O)c2O)c1,-2.5,76.0,1,-37.5,18.2,1.03
O=C(c1ccc(-c2ccc(Cl)cc2Cl)o1)N1CCOCC1,51.3*,137.8*,0.5,80.5,6.9,3.05
C=CCNC(=O)c1ccc2c(=O)n(CCCN3CCCC3=O)c(=S)[nH]c2c1,-3.3,102.6,1,-9.7,-4.7,1.12
O=[N+]([O-])c1cccc2c(N3CCCC3)ccnc12,-0.9,102.3,1,-7.5,15.1,0.57
O=C(N/N=C/c1ccc2ncccc2c1)c1ccco1,92.0*,71.9,0.1,116.0,3.4,1.1
CC(CN1CCOCC1)OC(=O)c1ccc2c(c1)OCCO2 (stereo not drawn),2.3,137.5*,1,32.9,2.9,2.05
C/C(=N\NC(=O)c1ccccn1)c1ccc(C(=O)O)s1,3.7,132.9*,1,64.2,-34.2,1.12
O=C(c1ccccc1)c1ccccc1C(=O)N1CCCC1,-3.3,91.3,1,4.5,-1.1,6.37*
COc1cc(NC(=O)CC(C)C)ccc1NC(=O)c1ccco1,nt,141.3*,nt,97.0,-0.2,nt
SMILES,FLuc inhib CS,STAT1 act,FLuc stim CS,APP 5'UTR act,Rad51 HR inh,NF-kB expr up
CC(=O)c1cc(C(=O)N2CCc3c([nH]c4ccccc34)C2CC(C)C)[nH]n1 (stereo not drawn),-5.0,97.1,1.1,12.9,16.7,0.98
O=C1C(C=NCc2cccnc2)=C(O)c2ccccc21,68.2*,129.8*,0.3,15.2,-7.0,2.78
c1ccc(OCCOc2ncnc3ccccc23)cc1,-6.7,133.1*,1.1,28.8,2.8,2.54
CCOc1ccc(OCC)c(S(=O)(=O)NC2CC(C)(C)NC(C)(C)C2)c1,-6.3,101.1,1.1,-12.6,nt,0.99
Nc1cc(=O)[nH]c(SC/C=C/c2ccccc2)n1,7.1,102.5,0.9,18.1,-2.6,1.09
CC1CCCN(c2ccc3nc4ccccc4c(=O)n3n2)C1 (stereo not drawn),93.8*,51.5,0.1,175.1*,-5.9,2.13
CC(C)OC(=O)CSc1nc(Cc2ccccc2)nc2ccccc12,-6.0,100.5,1.1,5.5,0.6,1.25
CN(Cc1cccs1)C(=O)c1ccc(S(=O)(=O)NCc2ccco2)cc1,nt,nt,nt,nt,44.1*,nt
CC(=O)Nc1ccc2nc(N)sc2c1,nt,99.8,nt,13.7,6.9,1.43
O=C(OCc1nnc(-c2ccc(Cl)cc2)o1)C12CC3CC(CC(O)(C3)C1)C2,15.5,137.6*,0.8,52.7,2.2,1.09
COc1ccc(C(C#N)N2CCC(c3ccccc3)=N2)cc1OC (stereo not drawn),1.4,120.9,1,-9.2,-1.3,1.32
O=C(c1cccs1)N1CCN(Cc2ccccc2[N+](=O)[O-])CC1,-1.4,95.8,1,24.2,-0.2,1.11
O=C(Nc1ccc(NC(=O)c2ccco2)c(Cl)c1)c1ccccc1,0.1,124.9,1,45.3,0.1,1.23
Cn1nc(C(=O)Nc2ccc3c(c2)OCCO3)cc1C(=O)O,64.8*,88.7,0.4,0.8,7.7,0.66
CNc1ncc(C(=O)c2ccc(Cl)c(Cl)c2)s1,-2.8,124.8,1,-0.3,-1.4,4.32*
O=C(c1ccc(Cl)c(Cl)c1)c1cnc(Nc2ccccc2)s1,-2.8,95.0,1,0.7,-5.0,1.16
Cn1c(-c2ccc(F)cc2)cnc1SCC(=O)N1CCCCC1,12.6,138.5*,0.9,122.9,4.2,3.92*
COc1cc(C(=O)Nc2ccccn2)cc(OC)c1OC,-8.1,101.4,1.1,7.5,5.4,1.24
CCOC(=O)COc1ccc(/C=C2\NC(=S)N(CC)C2=O)cc1,-5.1,101.8,1.1,8.9,10.4,1.2
COc1ccc(/C=N/Nc2ccc([N+](=O)[O-])cc2S(=O)(=O)N2CCN(C)CC2)cc1,8.2,107.1,0.9,nt,-223.9,5.52*
COc1ccc2nc(NNC(=O)C3COc4ccccc4O3)sc2c1 (stereo not drawn),-7.1,99.5,1.1,-6.0,nt,1.01
COc1ccccc1N1CCN(C(=O)CSc2ncccc2-c2nc3ccccc3[nH]2)CC1,-1.3,99.7,1,31.9,-3.7,0.39
CC(=O)Oc1ccc(OC(C)=O)c2c1CC(C)=C(C)C2,nt,nt,nt,nt,-4.1,nt
COc1ccc(NC(=O)Nc2ccon2)c(OC)c1,5.5,105.3,0.9,-6.7,nt,1.02
